≈ marks a conversion by molar mass, not a printed value. Read-outs that look alike come from different tables or passages of the source.
What was measured:
[1] = test system: hepatic microsomes from PB-, DEX- or VEH-treated rats (P450 enzymes); format: in vitro ADME, rat; conditions: for Metabolite identified by GC/MS (major/minor): large scale experiment; for Metabolite formation, Percent of ΣOH-PCB: 37°C; for Percent of PCB 136 metabolized to the metabolite: microsomes from PB-, DEX- or VEH-treated rats; for Percent of PCB 136 metabolized to the metabolite / Percent of PCB 136 converted to the metabolite: 50 μM PCB 136; for Formation of metabolite relative to microsomes from VEH-treated rats: 2 min incubation
rat recombinant P450 2B1 = conditions: cited from earlier work
[2] = test system: Ryanodine receptors (RyRs); conditions: cited from earlier work
[3] = test system: hepatic microsomes from PB-, DEX- or VEH-treated rats (P450 enzymes); experiment: Enantioselective gas chromatography; format: in vitro ADME, rat; conditions: for Enantiomeric fraction (EF), range over time course: 50 μM PCB 136
P450 2B enzymes = experiment: BROD activity of hepatic microsomes from inducer-treated rats; format: biochemical, rat; conditions: intraperitoneal inducer treatment of male Sprague-Dawley rats, relative to VEH
P450 3A = experiment: BQ activity of hepatic microsomes from inducer-treated rats; format: biochemical, rat; conditions: intraperitoneal inducer treatment of male Sprague-Dawley rats, relative to VEH
[4] = Aqueous solubility of PCB 136 in incubation buffer by light scattering; format: physicochemical; conditions: phosphate buffer (incubation buffer), pH 7.4
Method in brief: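 Test compound dissolved in DMSO was added to 0.1 M phosphate buffer containing 3 mM MgCl2. Light scattering was read at 37 °C in a Peltier-controlled luminescence spectrophotometer, with excitation and emission both at 400 nm and 5 nm slits. Integration time was 5 s, with 5 min pre-recording followed by 5 min recording.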

[5] = microsomes from PB-treated rats
[6] = microsomes from DEX-treated rats, 5 μM PCB 136, 5 min
[7] = microsomes from PB-treated rats, 5 μM PCB 136, 5 min
[8] = microsomes from VEH-treated rats, 5 μM PCB 136, 5 min
[9] = microsomes from PB-treated rats, 50 μM PCB 136, 5 min
[10] = all incubations with 5 μM PCB 136
[11] = all three microsomal preparations
[12] = microsomes from DEX-treated rats

Compound: Oc1c(O)c(Cl)c(-c2c(Cl)ccc(Cl)c2Cl)c(Cl)c1Cl [4,5-diOH-PCB 136, 2,2',3,3',6,6'-hexachlorobiphenyl-4,5-diol]
- Metabolite identified by GC/MS (major/minor) [1, 5]: minor metabolites
- Metabolite formation, Percent of ΣOH-PCB [1, 6]: 3%
- Percent of PCB 136 metabolized to the metabolite [1]: < 0.1%
- Metabolite formation, Percent of ΣOH-PCB [1, 7]: 22%
- Metabolite formation, Percent of ΣOH-PCB [1, 8]: 2%
- Metabolite formation, Percent of ΣOH-PCB ([1]; microsomes from VEH-treated rats, 50 μM PCB 136, 5 min): 1%

Compound: Oc1cc(Cl)c(-c2c(Cl)ccc(Cl)c2Cl)c(Cl)c1Cl [4-OH-PCB 136, 2,2',3,3',6,6'-hexachlorobiphenyl-4-ol]
- Metabolite identified by GC/MS (major/minor) [1, 5]: minor metabolites
- Metabolite formation, Percent of ΣOH-PCB [1, 6]: 3%
- Metabolite formation, Percent of ΣOH-PCB ([1]; microsomes from DEX-treated rats, 50 μM PCB 136, 5 min): 2%
- Percent of PCB 136 metabolized to the metabolite [1]: 0.1%
- Metabolite formation, Percent of ΣOH-PCB [1, 9]: 1%
- Metabolite formation, Percent of ΣOH-PCB [1, 8]: 15%
- Formation of metabolite by rat recombinant P450 2B1 (rat recombinant P450 2B1): no detectable quantities
- Concentration needed to double basal RyR activity (EC2x) [2]: 1.60 µM
- Enantiomeric fraction (EF) ([3]; DEX-microsomes, 5 μM PCB 136, 30 min): 0.22
- Enantiomeric fraction (EF) ([3]; DEX-microsomes, 50 μM PCB 136, 1 min): 0.39
- Enantiomeric fraction (EF) ([3]; DEX-microsomes, 50 μM PCB 136, 10 min): 0.33
- Enantiomeric fraction (EF) ([3]; PB-microsomes, 50 μM PCB 136, 1 min): 0.43
- Enantiomeric fraction (EF), direction of enrichment [3, 10]: < 0.5
- Enantiomeric fraction (EF), direction of enrichment [3, 11]: < 0.5

Compound: Oc1cc(Cl)c(Cl)c(-c2c(Cl)ccc(Cl)c2Cl)c1Cl [5-OH-PCB 136, 2,2',3,3',6,6'-hexachlorobiphenyl-5-ol]
- Metabolite identified by GC/MS (major/minor) [1, 5]: major metabolite
- Metabolite formation, Percent of ΣOH-PCB [1, 6]: 94%
- Percent of PCB 136 converted to the metabolite [1, 12]: ~2%
- Formation of metabolite relative to microsomes from VEH-treated rats [1, 12]: 8 times
- Metabolite formation, Percent of ΣOH-PCB [1, 7]: 78%
- Percent of PCB 136 converted to the metabolite [1, 5]: approximately 22%
- Metabolite formation, Percent of ΣOH-PCB [1, 9]: 99%
- Formation of metabolite relative to microsomes from VEH-treated rats [1, 5]: 84 times
- Metabolite formation, Percent of ΣOH-PCB [1, 8]: 83%
- Percent of PCB 136 converted to the metabolite ([1]; microsomes from VEH-treated rats): ~0.4%
- Enantiomeric fraction (EF), range over time course ([3]; PB-microsomes): 0.70-0.72
- Enantiomeric fraction (EF), range over time course ([3]; VEH-microsomes): 0.62-0.75
- Enantiomeric fraction (EF) ([3]; VEH-microsomes, 50 μM PCB 136, 1 min): 0.62
- Enantiomeric fraction (EF), direction of enrichment [3, 10]: > 0.5
- Enantiomeric fraction (EF), direction of enrichment [3, 11]: > 0.5

Compound: Clc1ccc(Cl)c(-c2c(Cl)ccc(Cl)c2Cl)c1Cl [(-)-PCB 136]
- Activity towards RyRs ([2]; enantiospecific): displays activity

Compound: C[C@@H]1C[C@H]2[C@@H]3CCC4=CC(=O)C=C[C@]4(C)[C@@]3(F)[C@@H](O)C[C@]2(C)[C@@]1(O)C(=O)CO [DEX, dexamethasone]
- Increase in BROD activity in hepatic microsomes of treated rats (P450 2B enzymes): 7 fold
- Increase in BQ activity in hepatic microsomes of treated rats (P450 3A): 84 fold

Compound: CCC1(c2ccccc2)C(=O)NC(=O)NC1=O [PB, phenobarbital]
- Increase in BROD activity in hepatic microsomes of treated rats (P450 2B enzymes): 94 fold

Compound: Clc1ccc(Cl)c(-c2c(Cl)ccc(Cl)c2Cl)c1Cl [PCB 136, 2,2',3,3',6,6'-hexachlorobiphenyl]
- Enantiomeric fraction (EF) ([3]; PB-microsomes, 5 μM PCB 136, 5 min incubation): 0.35
- Enantiomeric fraction (EF) ([3]; VEH-microsomes, 5 μM PCB 136, 5 min incubation): 0.49
- solubility [4]: ~0.25 µM (≈ 0.0902 µg/mL)

From paper PMC3243785 (Chemical research in toxicology, 2011)
